Columns and labels:
Assay in all cases: HPLC assay, Michaelis-Menten regression
Assay type in all cases: biochemical, Cistanche tubulosa
[1] = system: CtUGT85A191; details: read-out: apparent KM; UDP-glucose donor; optimal conditions (supplement)
Outline: (§1)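 Recombinant enzyme is expressed in E. coli and purified. Kinetic reactions follow supplementary methods. They are stopped with a double volume of methanol and centrifuged at 12,000 × g for 30 min, and the supernatant is analysed by HPLC. Kinetic constants come from nonlinear Michaelis-Menten regression.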

[2] = system: CtUGT85AF12; details: read-out: apparent KM; UDP-glucose donor; optimal conditions (supplement)
Outline: as §1

[3] = system: CtUGT79G13; details: UDP-rhamnose donor; optimal conditions (supplement)
[4] = system: CtUGT73EV1; details: UDP-glucose donor; optimal conditions (supplement)

| Km [3] | Km [4] | SMILES | Km [1] | Km [2] |
| --- | --- | --- | --- | --- |
| – | – | OCCc1ccc(O)cc1 [compound 9, tyrosol] | 138 ± 22.7 µM | 9.92 ± 2.2 µM |
| – | – | OCCc1ccc(O)c(O)c1 [compound 10, hydroxytyrosol] | 288 ± 36.8 µM | 75.7 ± 12 µM |
| 77.8 ± 6.1 µM | – | O=C(/C=C/c1ccc(O)c(O)c1)O[C@H]1[C@H](O)[C@@H](O)[C@H](OCCc2ccc(O)c(O)c2)O[C@@H]1CO [compound 18, calA] | – | – |
| – | 135 ± 24.1 µM | C[C@@H]1O[C@@H](O[C@@H]2[C@@H](O)[C@H](OCCc3ccc(O)c(O)c3)O[C@H](CO)[C@H]2OC(=O)/C=C/c2ccc(O)c(O)c2)[C@H](O)[C@H](O)[C@H]1O [compound 20, acteoside] | – | – |
